≈ marks a conversion by molar mass, not a printed value.
The compounds below were run on Staphylococcus aureus (assay: In vitro antimicrobial activity against Staphylococcus aureus X400 strain).
Format: functional
`CO/N=C(\C(=O)N[C@@H]1C(=O)N2C(C(=O)O)=C(COC(C)=O)CS[C@H]12)c1csc(N)n1` [CEFOTAXIME] gave an MIC of 64 µg/mL (≈ 141 µM).
Work on `Nc1nc(/C(=N\OCCF)C(=O)N[C@@H]2C(=O)N3C(C(=O)[O-])=C(Sc4ncccn4)CC[C@H]23)cs1.[Na+]` yielded an MIC of 128 µg/mL.
With `Nc1nc(/C(=N\OCCF)C(=O)N[C@@H]2C(=O)N3C(C(=O)[O-])=C(Sc4nc5ccccc5o4)CC[C@H]23)cs1.[Na+]` the MIC was 64 µg/mL.
In the case of `Nc1nc(/C(=N\OCCF)C(=O)N[C@@H]2C(=O)N3C(C(=O)[O-])=C(Sc4nccnc4N)CC[C@H]23)cs1.[Na+]`, the MIC is reported as over 128 µg/mL.

The compounds below were run on Klebsiella (assay: In vitro antimicrobial activity against Klebsiella X26 strain).
Format: functional
For `CO/N=C(\C(=O)N[C@@H]1C(=O)N2C(C(=O)O)=C(COC(C)=O)CS[C@H]12)c1csc(N)n1` [CEFOTAXIME], the MIC was under 0.008 µg/mL.
Work on `Nc1nc(/C(=N\OCCF)C(=O)N[C@@H]2C(=O)N3C(C(=O)[O-])=C(Sc4ncccn4)CC[C@H]23)cs1.[Na+]` yielded an MIC of 0.015 µg/mL.
`Nc1nc(/C(=N\OCCF)C(=O)N[C@@H]2C(=O)N3C(C(=O)[O-])=C(Sc4nc5ccccc5o4)CC[C@H]23)cs1.[Na+]` gave an MIC of 0.015 µg/mL.
`Nc1nc(/C(=N\OCCF)C(=O)N[C@@H]2C(=O)N3C(C(=O)[O-])=C(Sc4nccnc4N)CC[C@H]23)cs1.[Na+]` showed an MIC of 0.015 µg/mL.

These compounds were tested on Pseudomonas aeruginosa (assay: Antimicrobial activity against Pseudomonas PS18 strain).
Format: functional
Work on `CO/N=C(\C(=O)N[C@@H]1C(=O)N2C(C(=O)O)=C(COC(C)=O)CS[C@H]12)c1csc(N)n1` [CEFOTAXIME] yielded an MIC of 16 µg/mL (≈ 35.1 µM).
Work on `Nc1nc(/C(=N\OCCF)C(=O)N[C@@H]2C(=O)N3C(C(=O)[O-])=C(Sc4ncccn4)CC[C@H]23)cs1.[Na+]` yielded an MIC of over 128 µg/mL.
Work on `Nc1nc(/C(=N\OCCF)C(=O)N[C@@H]2C(=O)N3C(C(=O)[O-])=C(Sc4nc5ccccc5o4)CC[C@H]23)cs1.[Na+]` yielded an MIC of 32 µg/mL.
For `Nc1nc(/C(=N\OCCF)C(=O)N[C@@H]2C(=O)N3C(C(=O)[O-])=C(Sc4nccnc4N)CC[C@H]23)cs1.[Na+]`, the MIC was 16 µg/mL.

Organism: Rattus norvegicus
Assay: In vitro plasma protein binding was evaluated using Sprauge-Dawley rat at 20 ug/mL
Format: ADME
Outline: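 Binding was measured by ultrafiltration (Centrifree micropartition) in pooled plasma (ICR mouse, Sprague–Dawley rat, rhesus monkey or human) at a drug concentration of 20 μg/mL.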
`CO/N=C(\C(=O)N[C@@H]1C(=O)N2C(C(=O)O)=C(COC(C)=O)CS[C@H]12)c1csc(N)n1` [CEFOTAXIME] showed a Bound of 88.5%.

These compounds were tested on Streptococcus pneumoniae (assay: In vitro antimicrobial activity against Streptococcus pneumoniae PARK strain).
Format: functional
Work on `CO/N=C(\C(=O)N[C@@H]1C(=O)N2C(C(=O)O)=C(COC(C)=O)CS[C@H]12)c1csc(N)n1` [CEFOTAXIME] yielded an MIC of 0.015 µg/mL (≈ 0.0329 µM).
`Nc1nc(/C(=N\OCCF)C(=O)N[C@@H]2C(=O)N3C(C(=O)[O-])=C(Sc4ncccn4)CC[C@H]23)cs1.[Na+]` was tested, and the MIC was 0.03 µg/mL.
Work on `Nc1nc(/C(=N\OCCF)C(=O)N[C@@H]2C(=O)N3C(C(=O)[O-])=C(Sc4nc5ccccc5o4)CC[C@H]23)cs1.[Na+]` yielded an MIC of under 0.008 µg/mL.
`Nc1nc(/C(=N\OCCF)C(=O)N[C@@H]2C(=O)N3C(C(=O)[O-])=C(Sc4nccnc4N)CC[C@H]23)cs1.[Na+]` gave an MIC of under 0.008 µg/mL.

The compounds below were run on Pseudomonas aeruginosa (assay: In vitro antimicrobial activity against Pseudomonas X239 strain).
Format: functional
With `CO/N=C(\C(=O)N[C@@H]1C(=O)N2C(C(=O)O)=C(COC(C)=O)CS[C@H]12)c1csc(N)n1` [CEFOTAXIME] the MIC was 8 µg/mL (≈ 17.6 µM).
With `Nc1nc(/C(=N\OCCF)C(=O)N[C@@H]2C(=O)N3C(C(=O)[O-])=C(Sc4ncccn4)CC[C@H]23)cs1.[Na+]` the MIC was over 128 µg/mL.
Work on `Nc1nc(/C(=N\OCCF)C(=O)N[C@@H]2C(=O)N3C(C(=O)[O-])=C(Sc4nc5ccccc5o4)CC[C@H]23)cs1.[Na+]` yielded an MIC of 32 µg/mL.
In the case of `Nc1nc(/C(=N\OCCF)C(=O)N[C@@H]2C(=O)N3C(C(=O)[O-])=C(Sc4nccnc4N)CC[C@H]23)cs1.[Na+]`, the MIC is reported as 128 µg/mL.

These compounds were tested on Staphylococcus aureus (assay: In vitro antimicrobial activity against Staphylococcus aureus X1.1 strain).
Format: functional
In the case of `CO/N=C(\C(=O)N[C@@H]1C(=O)N2C(C(=O)O)=C(COC(C)=O)CS[C@H]12)c1csc(N)n1` [CEFOTAXIME], the MIC is reported as 2 µg/mL (≈ 4.39 µM).
`Nc1nc(/C(=N\OCCF)C(=O)N[C@@H]2C(=O)N3C(C(=O)[O-])=C(Sc4ncccn4)CC[C@H]23)cs1.[Na+]` showed an MIC of 2 µg/mL.
Work on `Nc1nc(/C(=N\OCCF)C(=O)N[C@@H]2C(=O)N3C(C(=O)[O-])=C(Sc4nc5ccccc5o4)CC[C@H]23)cs1.[Na+]` yielded an MIC of 0.125 µg/mL.
`Nc1nc(/C(=N\OCCF)C(=O)N[C@@H]2C(=O)N3C(C(=O)[O-])=C(Sc4nccnc4N)CC[C@H]23)cs1.[Na+]` showed an MIC of 0.5 µg/mL.

These compounds were tested on Enterobacter cloacae (assay: In vitro evaluation of antimicrobial activity against Enterobacter cloacae EB5 strain).
Format: functional
`CO/N=C(\C(=O)N[C@@H]1C(=O)N2C(C(=O)O)=C(COC(C)=O)CS[C@H]12)c1csc(N)n1` [CEFOTAXIME] showed an MIC of 0.25 µg/mL (≈ 0.549 µM).
`Nc1nc(/C(=N\OCCF)C(=O)N[C@@H]2C(=O)N3C(C(=O)[O-])=C(Sc4ncccn4)CC[C@H]23)cs1.[Na+]` was tested, and the MIC was 1 µg/mL.
Compound `Nc1nc(/C(=N\OCCF)C(=O)N[C@@H]2C(=O)N3C(C(=O)[O-])=C(Sc4nc5ccccc5o4)CC[C@H]23)cs1.[Na+]` has an MIC of 1 µg/mL.
Work on `Nc1nc(/C(=N\OCCF)C(=O)N[C@@H]2C(=O)N3C(C(=O)[O-])=C(Sc4nccnc4N)CC[C@H]23)cs1.[Na+]` yielded an MIC of 1 µg/mL.

Each compound was assayed on Haemophilus influenzae (assay: In vitro antimicrobial activity against Haemophilus influenzae C.L. strain).
Format: functional
With `CO/N=C(\C(=O)N[C@@H]1C(=O)N2C(C(=O)O)=C(COC(C)=O)CS[C@H]12)c1csc(N)n1` [CEFOTAXIME] the MIC was 0.015 µg/mL (≈ 0.0329 µM).
`Nc1nc(/C(=N\OCCF)C(=O)N[C@@H]2C(=O)N3C(C(=O)[O-])=C(Sc4ncccn4)CC[C@H]23)cs1.[Na+]` showed an MIC of 0.03 µg/mL.
Work on `Nc1nc(/C(=N\OCCF)C(=O)N[C@@H]2C(=O)N3C(C(=O)[O-])=C(Sc4nc5ccccc5o4)CC[C@H]23)cs1.[Na+]` yielded an MIC of 0.03 µg/mL.
For `Nc1nc(/C(=N\OCCF)C(=O)N[C@@H]2C(=O)N3C(C(=O)[O-])=C(Sc4nccnc4N)CC[C@H]23)cs1.[Na+]`, the MIC was 0.015 µg/mL.

The compounds below were run on Staphylococcus epidermidis (assay: In vitro antimicrobial activity against Staphylococcus epidermidis 270 strain).
Format: functional
`CO/N=C(\C(=O)N[C@@H]1C(=O)N2C(C(=O)O)=C(COC(C)=O)CS[C@H]12)c1csc(N)n1` [CEFOTAXIME] was tested, and the MIC was 8 µg/mL (≈ 17.6 µM).
In the case of `Nc1nc(/C(=N\OCCF)C(=O)N[C@@H]2C(=O)N3C(C(=O)[O-])=C(Sc4ncccn4)CC[C@H]23)cs1.[Na+]`, the MIC is reported as 8 µg/mL.
Work on `Nc1nc(/C(=N\OCCF)C(=O)N[C@@H]2C(=O)N3C(C(=O)[O-])=C(Sc4nc5ccccc5o4)CC[C@H]23)cs1.[Na+]` yielded an MIC of 2 µg/mL.
Compound `Nc1nc(/C(=N\OCCF)C(=O)N[C@@H]2C(=O)N3C(C(=O)[O-])=C(Sc4nccnc4N)CC[C@H]23)cs1.[Na+]` has an MIC of 4 µg/mL.

The compounds below were run on Escherichia coli (assay: In vitro evaluation of antimicrobial activity against Escherichia coli EC14 strain).
Format: functional
`CO/N=C(\C(=O)N[C@@H]1C(=O)N2C(C(=O)O)=C(COC(C)=O)CS[C@H]12)c1csc(N)n1` [CEFOTAXIME] showed an MIC of 0.03 µg/mL (≈ 0.0659 µM).
For `Nc1nc(/C(=N\OCCF)C(=O)N[C@@H]2C(=O)N3C(C(=O)[O-])=C(Sc4ncccn4)CC[C@H]23)cs1.[Na+]`, the MIC was 0.125 µg/mL.
Work on `Nc1nc(/C(=N\OCCF)C(=O)N[C@@H]2C(=O)N3C(C(=O)[O-])=C(Sc4nc5ccccc5o4)CC[C@H]23)cs1.[Na+]` yielded an MIC of 0.25 µg/mL.
In the case of `Nc1nc(/C(=N\OCCF)C(=O)N[C@@H]2C(=O)N3C(C(=O)[O-])=C(Sc4nccnc4N)CC[C@H]23)cs1.[Na+]`, the MIC is reported as 0.125 µg/mL.

These compounds were tested on Staphylococcus aureus (assay: In vitro antimicrobial activity against Staphylococcus aureus S13E strain).
Format: functional
`CO/N=C(\C(=O)N[C@@H]1C(=O)N2C(C(=O)O)=C(COC(C)=O)CS[C@H]12)c1csc(N)n1` [CEFOTAXIME] was tested, and the MIC was 8 µg/mL (≈ 17.6 µM).
With `Nc1nc(/C(=N\OCCF)C(=O)N[C@@H]2C(=O)N3C(C(=O)[O-])=C(Sc4ncccn4)CC[C@H]23)cs1.[Na+]` the MIC was 32 µg/mL.
`Nc1nc(/C(=N\OCCF)C(=O)N[C@@H]2C(=O)N3C(C(=O)[O-])=C(Sc4nc5ccccc5o4)CC[C@H]23)cs1.[Na+]` was tested, and the MIC was 2 µg/mL.
Compound `Nc1nc(/C(=N\OCCF)C(=O)N[C@@H]2C(=O)N3C(C(=O)[O-])=C(Sc4nccnc4N)CC[C@H]23)cs1.[Na+]` has an MIC of 32 µg/mL.

What follows are compounds tested on Staphylococcus epidermidis (assay: In vitro antimicrobial activity against Staphylococcus epidermidis 222 strain).
Format: functional
`CO/N=C(\C(=O)N[C@@H]1C(=O)N2C(C(=O)O)=C(COC(C)=O)CS[C@H]12)c1csc(N)n1` [CEFOTAXIME] gave an MIC of 2 µg/mL (≈ 4.39 µM).
`Nc1nc(/C(=N\OCCF)C(=O)N[C@@H]2C(=O)N3C(C(=O)[O-])=C(Sc4ncccn4)CC[C@H]23)cs1.[Na+]` gave an MIC of 4 µg/mL.
For `Nc1nc(/C(=N\OCCF)C(=O)N[C@@H]2C(=O)N3C(C(=O)[O-])=C(Sc4nc5ccccc5o4)CC[C@H]23)cs1.[Na+]`, the MIC was 1 µg/mL.
Work on `Nc1nc(/C(=N\OCCF)C(=O)N[C@@H]2C(=O)N3C(C(=O)[O-])=C(Sc4nccnc4N)CC[C@H]23)cs1.[Na+]` yielded an MIC of 1 µg/mL.
